An excerpt weighted towards active compounds, which were near 2.3% of everything screened.
Scp1 inh: Scp-1 phosphatase inhibitors, primary screen, biochemical, colorimetric, uHTS; Carboxy-terminal domain RNA polymerase II polypeptide A small phosphatase 1 (Homo …; Recombinant Scp1, phosphopeptide, malachite green phosphate absorbance; inhibition, % at 20 µM; 340,000 compounds, 0.88% hits;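 active means inhibition above about 50% at 20 µM, limit read from the data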;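 further: plate controls were DMSO wells with enzyme for no effect and wells lacking enzyme for full effect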
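Test system: SCP-1 phosphatase catalytic domain, residues 76-261 | Compound dosing: One concentration, 20 µM, with 1.0% DMSO | Schedule: 45 min room-temperature reaction, 5 min colour, 30 min stabiliser | Detection: Absorbance at 630 nm | Read-out basis: % inhibition of SCP-1 phosphate liberation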
STEP inh: STEP phosphatase inhibitors, primary screen, biochemical, fluorescence intensity, uHTS | Tyrosine-protein phosphatase non-receptor type 5 (Homo sapiens), P54829 | recombinant STEP, OMFP fluorogenic substrate | inhibition, % at 20 µM | 360,000 compounds, 0.25% hits | AID 588621, 2011;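 active means inhibition at 20 µM, scaled per plate between control wells, above about 37%, limit read from the data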;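 further: 0% = DMSO with enzyme and substrate and 100% = substrate only without enzyme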
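Assay system: isolated STEP enzyme / Timing: 20 min at room temperature, dark / Doses: 20 µM, 1% DMSO / Technique: fluorescence intensity, excitation 480 nm, emission 540 nm / Reagent: fluorogenic phosphatase substrate OMFP at 25 µM final / Measure: percent inhibition scaled to no-enzyme and uninhibited-enzyme controls, plate-pattern corrected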
LMPTP inh: LMPTP phosphatase inhibitors, primary screen, biochemical, fluorescence intensity, uHTS; Low molecular weight phosphotyrosine protein phosphatase (Homo sapiens), P24666; recombinant LMPTP-A, OMFP fluorogenic substrate; inhibition, % at 20 µM; 360,000 compounds, 0.22% hits; AID 651560, 2012;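 active means compounds that cut the enzyme signal by at least half of the control window in the single-dose screen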;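 further: plate controls were DMSO wells with enzyme plus substrate for no effect and substrate without enzyme for full effect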
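test system = LMPTP-A | amount = 0.625 nM LMPTP-A final | reagent = fluorogenic phosphatase substrate OMFP at 400 µM final | incubation = 50 min at room temperature | benchmarks = no-enzyme low control, uninhibited high control | medium = Bis-Tris pH 6.0, DTT, detergent | signal = fluorescence intensity of OMFP turnover product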
SUMO1 PPI mod: modulators of SUMO1 protein-protein interactions, primary screen, biochemical, uHTS; SUMO1 binding to a labelled peptide, TR-FRET, 1 h; inhibition, % at 20 µM; Small ubiquitin-related modifier 1 (Homo sapiens), P63165; 360,000 compounds, 0.33% hits; in the data active means inhibition above about 37%
NadD inh: inhibitors of S. aureus NadD, primary screen, biochemical, colorimetric, uHTS | Nicotinate-nucleotide adenylyltransferase NadD (Staphylococcus aureus N315) | purified NadD enzyme, colorimetric absorbance read-out | inhibition, % at 20 µM | 360,000 compounds, 0.78% hits; in the data active means inhibition above about 26%
DNMT1 inh: human DNMT1 methyltransferase inhibitors, primary screen, biochemical, molecular beacon, fluorescence, HinP1I cleavage, uHTS; DNA (cytosine-5)-methyltransferase 1 (Homo sapiens), P26358; inhibition (reported as % activation of signal), % at 10 µM; 360,000 compounds, 0.83% hits; in the data active means inhibition above about 50%
Target sequence (P26358 504-1616 limits assumed): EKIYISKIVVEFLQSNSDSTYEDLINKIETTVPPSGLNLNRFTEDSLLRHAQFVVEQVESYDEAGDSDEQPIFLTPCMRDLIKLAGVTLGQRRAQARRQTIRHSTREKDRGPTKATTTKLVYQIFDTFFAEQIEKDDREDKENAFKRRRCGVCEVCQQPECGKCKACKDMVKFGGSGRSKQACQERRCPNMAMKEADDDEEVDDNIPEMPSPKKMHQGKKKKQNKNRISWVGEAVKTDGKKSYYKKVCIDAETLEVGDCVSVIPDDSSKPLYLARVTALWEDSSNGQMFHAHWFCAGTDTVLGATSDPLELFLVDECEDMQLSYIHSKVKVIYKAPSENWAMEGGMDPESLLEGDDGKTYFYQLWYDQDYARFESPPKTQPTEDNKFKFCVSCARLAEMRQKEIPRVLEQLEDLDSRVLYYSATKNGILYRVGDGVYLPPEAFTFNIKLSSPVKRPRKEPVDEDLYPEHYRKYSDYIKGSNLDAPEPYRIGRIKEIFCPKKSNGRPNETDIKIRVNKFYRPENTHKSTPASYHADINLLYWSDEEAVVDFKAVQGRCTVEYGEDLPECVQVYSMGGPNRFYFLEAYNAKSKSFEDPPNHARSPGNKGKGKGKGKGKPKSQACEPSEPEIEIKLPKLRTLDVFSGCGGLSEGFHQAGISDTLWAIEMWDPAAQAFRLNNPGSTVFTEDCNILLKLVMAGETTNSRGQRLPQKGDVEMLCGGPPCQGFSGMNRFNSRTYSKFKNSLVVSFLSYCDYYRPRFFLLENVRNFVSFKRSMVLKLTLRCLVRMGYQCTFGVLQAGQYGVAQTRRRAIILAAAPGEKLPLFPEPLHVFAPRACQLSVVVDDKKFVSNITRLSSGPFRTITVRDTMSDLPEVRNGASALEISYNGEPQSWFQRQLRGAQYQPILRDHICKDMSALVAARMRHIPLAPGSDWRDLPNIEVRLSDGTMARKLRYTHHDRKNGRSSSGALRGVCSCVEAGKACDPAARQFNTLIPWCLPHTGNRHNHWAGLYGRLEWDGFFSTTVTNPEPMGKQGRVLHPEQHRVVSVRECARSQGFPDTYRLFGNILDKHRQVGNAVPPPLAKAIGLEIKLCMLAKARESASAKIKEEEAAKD
Scp-1 conf: Scp-1 phosphatase inhibitors, retest, confirmation, biochemical, colorimetric, single concentration; shares compounds with Scp1 inh; recombinant SCP-1 catalytic domain, phosphate release, malachite green absorbance; inhibition, % at 20 µM; 2,500 compounds, 61% hits; AID 540281, 2011;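 further: plate controls were DMSO with enzyme for no effect and buffer wells lacking enzyme for full effect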
Scp-1 MG ctr: colorimetric readout interference by compounds, confirmation, artefact control for Scp-1 inhibitor project, biochemical, single concentration; 2,500 tested, under 10 active; apparent inhibition (interference), % at 20 µM; shares compounds with Scp1 inh; Colorimetric interference counterscreen, malachite green absorbance 630 nm;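 further: compounds added after enzyme reaction finished so only phosphate colour detection is probed; plate controls were DMSO wells with completed Scp-1 reaction for no effect and substrate wells lacking enzyme for full effect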
Scp1 DSF: Scp-1 binding by thermal shift, confirmation, orthogonal assay for Scp-1 inhibitor project, biophysical, differential scanning fluorimetry; shares compounds with Scp1 inh; Recombinant SCP1, Sypro Orange thermal shift Tm; thermal shift relative to vanadate control, % at 40 µM; 1,500 compounds, 25% hits; AID 540329, 2011;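 active means substances whose mean melting-temperature shift, as a percentage of the reference inhibitor's shift, reaches about 5.3%, limit read from the data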;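 further: 0% = Tm of DMSO wells and 100% = Tm with sodium orthovanadate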
DNMT1 inh conf: DNMT1 methyltransferase inhibitor retest, confirmation, biochemical, molecular beacon, fluorescence, single concentration | shares compounds with DNMT1 inh | DNMT1 molecular beacon HinP1I cleavage | inhibition, % at 10 µM | 2,300 compounds, 8% hits | AID 602385, 2012;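 active means average inhibition of at least 30% in the single-concentration confirmation test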
Beacon interf: counter-screen for DNMT1 inhibitors: spectral interference; activation (fluorescence interference), % at 10 µM; DNMT1 molecular beacon spectral interference counterscreen, fluorescence 485/520; shares compounds with DNMT1 inh; 2,300 compounds, 1% hits;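 active means activation of at least 30% at 10 µM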;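 further: DNMT1 catalytic domain with a HinP1I cleavage step and a FAM/dabcyl DNA beacon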
NadD conf: inhibitors of S. aureus NadD, confirmation, biochemical, colorimetric, single concentration. 2,000 compounds, 13% hits. shares compounds with NadD inh. purified S. aureus NadD, colorimetric enzyme assay. inhibition, % at 20 µM; in the data active means inhibition mostly above about 42%, no sharp cut-off; inactive means mostly below about 42%
Numbers without * were called inactive.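 How the source made its calls, unless noted: active means inhibition of at least 30% at 20 µM; inactive means the rest.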

Screening CCOCCCN(C(=O)c1snc(C(N)=O)c1N)C(C(=O)NC1CCCC1)c1ccc(F)cc1 (centres undefined) returned Scp1 inh 3.1, STEP inh -2.8, LMPTP inh 0.4, SUMO1 PPI mod -8.1, NadD inh -5.6 and DNMT1 inh 0.0.
For C=CCn1c(=NC(=O)c2sc3ccccc3c2Cl)sc2cc(S(N)(=O)=O)ccc21 the results were Scp1 inh 88.2*, STEP inh 2.5, LMPTP inh 38.5, SUMO1 PPI mod -2.4, NadD inh 35.9*, DNMT1 inh 33.1, Scp-1 conf 78.2*, Scp-1 MG ctr -9.0, Scp1 DSF -16.2 and NadD conf 0.0.
Screening Cc1oc(-c2ccc(F)cc2)cc1-c1nn2c(-c3ccoc3C)nnc2s1 returned Scp1 inh 75.3*, STEP inh 5.3, LMPTP inh 19.2, SUMO1 PPI mod 41.2*, NadD inh 53.4*, DNMT1 inh 106.1*, Scp-1 conf 40.9*, Scp-1 MG ctr -21.1, Scp1 DSF 1.0, DNMT1 inh conf 6.6, Beacon interf -2.1 and NadD conf 15.8.
Screening O=C(CSc1nc2ccccc2c(=O)n1-c1ccc(F)cc1)Nc1ccc(C(=O)O)cc1 returned Scp1 inh -15.6, STEP inh 1.4, LMPTP inh -2.4, SUMO1 PPI mod 4.3, NadD inh -2.3 and DNMT1 inh 1.1.
For Cc1nn(CCc2nn[nH]n2)c2nc(-c3ccc(Br)cc3)cc(C(F)(F)F)c12 the results were Scp1 inh 53.4*, STEP inh 26.4, LMPTP inh -0.1, SUMO1 PPI mod 3.8, NadD inh 28.3*, DNMT1 inh -1.0, Scp-1 conf 24.3, Scp-1 MG ctr -15.0 and NadD conf 41.5.
C=C1CN(Cc2ccccc2)S(=O)(=O)c2ccccc21 was read as Scp1 inh 95.1*, STEP inh -0.6, LMPTP inh 2.5, SUMO1 PPI mod 2.3, NadD inh 42.3*, DNMT1 inh 11.9, Scp-1 conf 67.8*, Scp-1 MG ctr -17.8, Scp1 DSF 0.2 and NadD conf 32.1.
O=C(N/N=C/C=C\c1ccccc1[N+](=O)[O-])c1cc(-c2ccc3ccccc3c2)n[nH]1 was read as Scp1 inh 95.6*, STEP inh 30.0, LMPTP inh 41.6, SUMO1 PPI mod -0.7, NadD inh 42.5*, DNMT1 inh 67.5*, Scp-1 conf 86.5*, Scp-1 MG ctr -3.8, Scp1 DSF 1.8, DNMT1 inh conf 4.0, Beacon interf -4.5 and NadD conf 26.9*.
For COc1cc(/C=C/C(=O)O)ccc1O the results were Scp1 inh 12.2, STEP inh 3.3, LMPTP inh -0.4, SUMO1 PPI mod -0.3, NadD inh -5.3 and DNMT1 inh 5.5.
For COc1ccc(NC(=O)CN(C)C(=O)c2cccc(NS(=O)(=O)c3ccc(Br)cc3)c2)cc1 the results were Scp1 inh 14.8, STEP inh -2.9, LMPTP inh 0.8, SUMO1 PPI mod 4.2, NadD inh 0.7 and DNMT1 inh -0.4.
CSc1ccccc1OCc1cc(C(=O)N2CCc3[nH]cnc3C2c2ccccn2)no1 (centres undefined) was read as Scp1 inh 3.8, STEP inh -0.8, LMPTP inh -0.1, SUMO1 PPI mod -2.8, NadD inh 8.9 and DNMT1 inh -1.0.
For CCc1nc2ccc(C(=O)NCCN3CCNC3=O)cn2c1N(C)CCC(C)C the results were STEP inh 1.7, LMPTP inh -1.5, SUMO1 PPI mod 2.1, NadD inh 3.7 and DNMT1 inh -4.8.
Screening COc1cc2cccc(OC)c(=O)c2c(O)c1OC returned Scp1 inh -3.7, STEP inh 2.0, LMPTP inh 0.4, SUMO1 PPI mod -22.6, NadD inh 7.0 and DNMT1 inh -1.4.
For O=[N+]([O-])c1ccc(/C=N/Nc2nc(-c3ccccc3)c3cc(Br)ccc3n2)o1 the results were Scp1 inh 101.4*, STEP inh 15.5, LMPTP inh 60.1*, SUMO1 PPI mod -13.4, NadD inh 41.4*, DNMT1 inh 50.7*, Scp-1 conf 76.4*, Scp-1 MG ctr -5.2, Scp1 DSF 4.5, DNMT1 inh conf 6.1, Beacon interf 1.0 and NadD conf 11.5.
Cc1ccccc1OCCC(=O)OCC(=O)N1c2ccccc2NC(=O)C1(C)C was read as Scp1 inh 20.1, STEP inh 1.4, LMPTP inh 1.3, SUMO1 PPI mod 6.3, NadD inh -0.2 and DNMT1 inh 10.4.

Source: PubChem BioAssay (Sanford-Burnham Center for Chemical Genomics)
